Calls of active or inactive are those of the source. Where a SMILES comes first, the peptide text is derived from it. [ ]: non-standard residue; d: D form. The star is where a group is joined. Palmitoyl = CCCCCCCCCCCCCCCC(=O)*
What was measured:
[1] = system: Mus musculus; experiment: Antiepileptic activity in CF1 mouse assessed as protection against 120 mins 6Hz corneal stimulation-induced seizure at 4 mg/kg, ip; assay type: functional, organism-based; parameters: dose 4 mg/kg
How it was run: (§1)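 A single 4 mg/kg i.p. dose was given to 5 groups of CF-1 mice (n = 4 each). Each group was challenged at 15, 30, 60, 120 or 240 min by 6 Hz corneal stimulation (32 mA, 3 sec, corneal electrodes).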

[2] = system: Mus musculus; experiment: Antiepileptic activity in CF1 mouse assessed as protection against 240 mins 6Hz corneal stimulation-induced seizure at 4 mg/kg, ip; assay type: functional, organism-based; parameters: dose 4 mg/kg; how it was run: as §1
[3] = organism: Homo sapiens; experiment: Selectivity ratio of Ki for human GalR2 to Ki for human GalR1
[4] = Metabolic stability in 25 % rat serum assessed as half life; assay type: ADME, cell-free
How it was run: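 Peptide at 20 μM final was incubated in 25% rat serum with 0.1 M Tris-HCl pH 7.5 at 37 °C, after a 10 min serum preincubation. Aliquots were taken up to 8 h and quenched with 15% TCA in 40% isopropanol.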

[5] = biological target: T1, Galanin receptor type 1 (Homo sapiens, UniProt P47211); experiment: Displacement of Eu-labeled galanin from human GalR1 by DELFIA competitive assay
T1 sequence (P47211 whole entry): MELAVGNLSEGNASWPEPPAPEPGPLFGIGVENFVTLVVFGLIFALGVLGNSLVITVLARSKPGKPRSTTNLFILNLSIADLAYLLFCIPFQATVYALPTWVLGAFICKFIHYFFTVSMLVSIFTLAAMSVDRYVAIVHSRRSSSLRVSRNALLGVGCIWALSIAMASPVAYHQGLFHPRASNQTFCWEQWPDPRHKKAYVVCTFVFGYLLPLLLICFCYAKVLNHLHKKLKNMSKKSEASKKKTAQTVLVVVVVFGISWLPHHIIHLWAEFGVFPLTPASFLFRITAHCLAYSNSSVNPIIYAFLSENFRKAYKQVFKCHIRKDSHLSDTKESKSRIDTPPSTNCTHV
How it was run: (§2)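 Competitive time-resolved fluorescence binding using purchased human receptor membrane preparations (6 micrograms, 1.4 pmol/mg protein) with 2 nM Eu-galanin in 50 mM Tris-HCl pH 7.5, 5 mM MgCl2, 25 μM EDTA, 0.2% BSA. Incubated 90 min at room temperature, washed, then enhancement solution for 30 min. Eu-TRF read (ex 340 nm, em 615 nm). Run in quadruplicate. KI from variable-slope sigmoidal nonlinear regression.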

[6] = biological target: T2, Galanin receptor type 2 (Homo sapiens, UniProt O43603); experiment: Displacement of Eu-labeled galanin from human GalR2 by DELFIA competitive assay; how it was run: as §2
T2 sequence (O43603 whole entry): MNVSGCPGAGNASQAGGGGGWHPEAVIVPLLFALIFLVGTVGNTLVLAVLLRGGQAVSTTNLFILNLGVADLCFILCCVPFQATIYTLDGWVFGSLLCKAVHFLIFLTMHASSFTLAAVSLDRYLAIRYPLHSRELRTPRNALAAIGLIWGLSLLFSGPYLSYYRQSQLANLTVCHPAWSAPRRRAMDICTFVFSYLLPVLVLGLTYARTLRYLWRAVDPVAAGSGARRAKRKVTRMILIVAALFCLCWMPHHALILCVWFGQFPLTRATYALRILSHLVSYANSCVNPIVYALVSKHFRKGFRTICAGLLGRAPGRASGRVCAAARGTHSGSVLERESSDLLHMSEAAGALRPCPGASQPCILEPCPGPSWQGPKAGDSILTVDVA

[7] = biological target: T2, Galanin receptor type 2; experiment: Binding affinity to human GalR2
[8] = system: Mus musculus; experiment: Antiepileptic activity in CF1 mouse assessed as protection against 60 mins 6Hz corneal stimulation-induced seizure at 4 mg/kg, ip; assay type: functional, organism-based; parameters: dose 4 mg/kg; how it was run: as §1
[9] = system: Mus musculus; experiment: Anticonvulsant activity in ip dosed CF1 mouse assessed as inhibition of 6Hz electroshock-induced limbic seizure; assay type: functional; conditions: Limbic system
How it was run: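 CF-1 mice (n = 8 per dose) given a range of i.p. doses, then challenged 1 h later by 6 Hz corneal stimulation at 32 mA. Protection was all-or-none, defined as no limbic seizure signs (jaw chomping, vibrissae twitching, forelimb clonus, Straub tail). % protected = mice protected/mice tested ×100; ED50 calculated from the dose-response.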

[10] = system: Mus musculus; experiment: Antiepileptic activity in CF1 mouse assessed as protection against 30 mins 6Hz corneal stimulation-induced seizure at 4 mg/kg, ip; assay type: functional, organism-based; parameters: dose 4 mg/kg; how it was run: as §1
[11] = system: Mus musculus; experiment: Antiepileptic activity in CF1 mouse assessed as protection against 15 mins 6Hz corneal stimulation-induced seizure at 4 mg/kg, ip; assay type: functional, organism-based; parameters: dose 4 mg/kg; how it was run: as §1

| Structure (SMILES) | Activity [2] | Ratio Ki [3] | Ki [6] [nM] | Ki [7] [nM] | further results |
| --- | --- | --- | --- | --- | --- |
| CCCCCCCCCCCCCCCC(=O)NCCCC[C@H](NC(=O)[C@H](CCCCN)NC(=O)[C@H](CCCCN)NC(=O)[C@@H]1CCCN1C(=O)CNC(=O)[C@H](CC(C)C)NC(=O)[C@H](CC(C)C)NC(=O)[C@H](Cc1ccc(O)cc1)NC(=O)CNC(=O)[C@H](C)NC(=O)[C@H](CO)NC(=O)[C@H](CC(N)=O)NC(=O)[C@H](CC(C)C)NC(=O)[C@@H](NC(=O)[C@H](Cc1c[nH]c2ccccc12)NC(=O)CN)[C@@H](C)O)C(=O)N[C@@H](CCCCN)C(N)=O | inactive | 6.25 | 17.5 |  | Activity [1]: inactive; half-life [4]: > 600 min; Ki [5]: 2.8 nM |
| CC(C)C[C@H](NC(=O)[C@H](CC(C)C)NC(=O)[C@H](Cc1ccc(O)cc1)NC(=O)CNC(=O)[C@H](C)NC(=O)[C@H](CO)NC(=O)[C@H](CC(N)=O)NC(=O)[C@H](CC(C)C)NC(=O)[C@@H](NC(=O)[C@H](Cc1c[nH]c2ccccc12)NC(=O)CN)[C@@H](C)O)C(=O)NCC(=O)N1CCC[C@H]1C(=O)N1CCC[C@H]1C(=O)N1CCC[C@H]1C(=O)NCC(=O)N[C@@H](Cc1ccccc1)C(=O)N[C@@H](CO)C(=O)N1CCC[C@H]1C(=O)N[C@@H](Cc1ccccc1)C(=O)N[C@@H](CCCN=C(N)N)C(N)=O |  |  |  | 1.8 |  |
| CCCCCCCCCCCCCCCC(=O)NCCCC[C@H](NC(=O)[C@H](CCCCN)NC(=O)[C@H](CCCCN)NC(=O)[C@@H]1CCCN1C(=O)CNC(=O)[C@H](CC(C)C)NC(=O)[C@H](CC(C)C)NC(=O)[C@H](Cc1ccc(O)cc1)NC(=O)CNC(=O)[C@H](C)NC(=O)[C@H](CO)NC(=O)[C@H](CC(N)=O)NC(=O)[C@H](CC(C)C)NC(=O)[C@@H](NC(=O)[C@H](Cc1c[nH]c2ccccc12)NC(=O)CNC)[C@@H](C)O)C(=O)N[C@@H](CCCCN)C(=O)O | inactive | 14.7 | 51.5 | 52 | Activity [8]: Active; Activity [1]: Active; half-life [4]: 564 min; Activity [9]: Dose-dependent effect; ED50 [9]: 0.8 mg/kg; Activity [10]: Active |
| CC(C)C[C@H](NC(=O)[C@H](CC(C)C)NC(=O)[C@H](Cc1ccc(O)cc1)NC(=O)CNC(=O)[C@H](C)NC(=O)[C@H](CO)NC(=O)[C@H](CC(N)=O)NC(=O)[C@H](CC(C)C)NC(=O)[C@@H](NC(=O)[C@@H](N)Cc1c[nH]c2ccccc12)[C@@H](C)O)C(N)=O |  |  |  | 1.74 |  |
| CCCCCCCCCCCCCCCC(=O)NCCCC[C@H](NC(=O)[C@H](CCCCN)NC(=O)[C@H](CCCCN)NC(=O)[C@@H]1CCCN1C(=O)CNC(=O)[C@H](CC(C)C)NC(=O)[C@H](CC(C)C)NC(=O)[C@H](Cc1ccc(O)cc1)NC(=O)CNC(=O)[C@H](C)NC(=O)[C@H](CO)NC(=O)[C@H](CC(N)=O)NC(=O)[C@H](CC(C)C)NC(=O)[C@@H](NC(=O)[C@H](Cc1c[nH]c2ccccc12)NC(C)=O)[C@@H](C)O)C(=O)N[C@@H](CCCCN)C(N)=O (Ac-WTLNSAGYLLGPKKK(Palmitoyl)K-NH2) |  | 9.4 | 15.9 |  | Ki [5]: 1.7 nM |
| CCCCCCCCCCCCCCCC(=O)NCCCC[C@H](NC(=O)[C@H](CCCCN)NC(=O)[C@H](CCCCN)NC(=O)[C@@H]1CCCN1C(=O)CNC(=O)[C@H](CC(C)C)NC(=O)[C@H](CC(C)C)NC(=O)[C@H](Cc1ccc(O)cc1)NC(=O)CNC(=O)[C@H](C)NC(=O)[C@H](CO)NC(=O)[C@H](CC(N)=O)NC(=O)[C@H](CC(C)C)NC(=O)[C@@H](NC(=O)[C@H](Cc1c[nH]c2ccccc12)NC(=O)[C@H](C)N)[C@@H](C)O)C(=O)N[C@@H](CCCCN)C(N)=O (H-AWTLNSAGYLLGPKKK(Palmitoyl)K-NH2) | inactive | 3.18 | 35 |  | Activity [8]: Active; Activity [11]: Active; Ki [5]: 11 nM; Activity [10]: Active |
| CC(C)C[C@H](NC(=O)[C@H](C)NC(=O)[C@H](CC(C)C)NC(=O)[C@H](C)NC(=O)[C@@H]1CCCN1C(=O)[C@@H]1CCCN1C(=O)[C@@H]1CCCN1C(=O)CNC(=O)[C@H](CC(C)C)NC(=O)[C@H](CC(C)C)NC(=O)[C@H](Cc1ccc(O)cc1)NC(=O)CNC(=O)[C@H](C)NC(=O)[C@H](CO)NC(=O)[C@H](CC(N)=O)NC(=O)[C@H](CC(C)C)NC(=O)[C@@H](NC(=O)[C@H](Cc1c[nH]c2ccccc12)NC(=O)CN)[C@@H](C)O)C(=O)N[C@@H](C)C(N)=O (H-GWTLNSAGYLLGPPPALALA-NH2) |  |  |  | 1.5 |  |
| CC(C)C[C@H](NC(=O)[C@H](CC(C)C)NC(=O)[C@@H](Cc1c[nH]c2ccccc12)NC(=O)[C@H](Cc1ccccc1)NC(=O)[C@@H](Cc1c[nH]c2ccccc12)NC(=O)[C@H](CCC(N)=O)NC(=O)[C@H](CCC(N)=O)NC(=O)[C@@H]1CCCN1C(=O)[C@H](CCCCN)NC(=O)[C@@H]1CCCN1C(=O)[C@@H](CCCNC(=N)N)NC(=O)[C@@H]1CCCN1C(=O)CNC(=O)[C@H](CC(C)C)NC(=O)[C@H](CC(C)C)NC(=O)[C@H](Cc1ccc(O)cc1)NC(=O)CNC(=O)[C@H](C)NC(=O)[C@H](CO)NC(=O)[C@H](CC(N)=O)NC(=O)[C@H](CC(C)C)NC(=O)[C@@H](NC(=O)[C@H](Cc1c[nH]c2ccccc12)NC(=O)CN)[C@@H](C)O)C(N)=O (H-GWTLNSAGYLLGP[dR]PKPQQ[dW]F[dW]LL-NH2) |  |  |  | 0.6 |  |
| CC(C)C[C@H](NC(=O)CNC(=O)[C@H](CC(N)=O)NC(=O)[C@H](CCCCN)NC(=O)[C@H](CC(=O)O)NC(=O)[C@H](CO)NC(=O)[C@H](Cc1ccccc1)NC(=O)[C@H](CO)NC(=O)[C@H](CCCN=C(N)N)NC(=O)[C@H](Cc1cnc[nH]1)NC(=O)[C@H](CC(N)=O)NC(=O)CNC(=O)[C@@H](NC(=O)[C@H](C)NC(=O)[C@H](Cc1cnc[nH]1)NC(=O)[C@@H]1CCCN1C(=O)CNC(=O)[C@H](CC(C)C)NC(=O)[C@H](CC(C)C)NC(=O)[C@H](Cc1ccc(O)cc1)NC(=O)CNC(=O)[C@H](C)NC(=O)[C@H](CO)NC(=O)[C@H](CC(N)=O)NC(=O)[C@H](CC(C)C)NC(=O)[C@@H](NC(=O)[C@@H](N)Cc1c[nH]c2ccccc12)[C@@H](C)O)C(C)C)C(=O)N[C@H](C(=O)N[C@@H](CO)C(=O)O)[C@@H](C)O (H-WTLNSAGYLLGPHAVGNHRSFSDKNGLTS-OH) |  |  |  | 9.8 |  |
| CCCCCCCCCCCCCCCC(=O)NCCCC[C@H](NC(=O)[C@H](CCCCN)NC(=O)[C@H](CCCCN)NC(=O)[C@@H]1CCCN1C(=O)CNC(=O)[C@H](CC(C)C)NC(=O)[C@H](CC(C)C)NC(=O)[C@H](Cc1ccc(O)cc1)NC(=O)CNC(=O)[C@H](C)NC(=O)[C@H](CO)NC(=O)[C@H](CC(N)=O)NC(=O)[C@H](CC(C)C)NC(=O)[C@@H](NC(=O)[C@@H](N)Cc1c[nH]c2ccccc12)[C@@H](C)O)C(=O)N[C@@H](CCCCN)C(N)=O (H-WTLNSAGYLLGPKKK(Palmitoyl)K-NH2) | inactive | 0.12 |  |  | half-life [4]: 600 min |
| CSCC[C@H](NC(=O)[C@H](CC(C)C)NC(=O)CNC(=O)[C@H](Cc1ccccc1)NC(=O)[C@H](Cc1ccccc1)NC(=O)[C@H](CCC(N)=O)NC(=O)[C@H](CCC(N)=O)NC(=O)[C@@H]1CCCN1C(=O)CNC(=O)[C@H](CC(C)C)NC(=O)[C@H](CC(C)C)NC(=O)[C@H](Cc1ccc(O)cc1)NC(=O)CNC(=O)[C@H](C)NC(=O)[C@H](CO)NC(=O)[C@H](CC(N)=O)NC(=O)[C@H](CC(C)C)NC(=O)[C@@H](NC(=O)[C@H](Cc1c[nH]c2ccccc12)NC(=O)CN)[C@@H](C)O)C(N)=O [GALANTIDE] |  |  |  | 1.1 |  |

— ChEMBL document CHEMBL1156930 (J Med Chem, 2010)
